Reference: ChEMBL document CHEMBL1122070, “Potential antitrypanosomal agents. 1,N2-Disubstituted 2-amino-5-hydroxy-4-methylnaphtho[1,2-d]thiazolium salts and related compounds” (1982)
The source made the active and inactive calls. The calls are words filed in the database; no cut-off is given here.

Legend:
[1] = tested on: Trypanosoma brucei; experiment: Minimum concentration producing complete lysis of all trypanosomes within 30 min at 37 degrees C in vitro; type: functional
In short: (§1)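 T. brucei EATRO 110 bloodstream forms from infected rat or mouse blood, 1.5-2 × 10^7/mL in 1:1 phosphate-buffered saline-glucose and MEM, held on ice and used within 8 h. At 37 °C, turbidity was followed at 750 nm. Compound was added at 5–1000 μM final, with Me2SO ≤1% v/v. Phase microscopy scored lysis at 5, 10 and 30 min. MLC is the lowest concentration lysing all within 30 min. Near-MLC concentrations were repeated on 2–3 harvests.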

[2] = tested on: Mus musculus; experiment: Maximum tolerated (nonfatal) intraperitoneal dose tested in mice infected with Trypanosoma brucei.; type: functional
In short: (§2)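 Female Swiss-Webster mice (20-25 g) infected ip with 5×10^4 T. brucei EATRO 110 in freshly drawn infected mouse blood diluted with minimum essential medium. Groups of five mice received compound ip 4-6 h post-infection, as a milled suspension in saline with 0.25% methylcellulose or as a saline solution. A dose was scored toxic if mean survival was <90% of untreated controls or deaths occurred within 72 h; the compound was then retested at a lower dose.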

[3] = tested on: Mus musculus; experiment: Maximum tolerated (nonfatal) intraperitoneal dose tested in mice infected with Trypanosoma brucei.
[4] = tested on: Trypanosoma brucei; experiment: Minimum concentration producing complete lysis of all trypanosomes within 30 min at 37 degrees C in vitro; IA is Inactive at 5 uM; type: functional, organism-based; in short: as §1
[5] = tested on: Trypanosoma brucei; experiment: Minimum concentration producing complete lysis of all trypanosomes within 30 min at 37 degrees C in vitro in the presence of bovine serum albumin.; type: functional, organism-based
In short: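 Trypanolysis of T. brucei EATRO 110 bloodstream forms (1.5-2 × 10^7/mL, 1:1 phosphate-buffered saline-glucose/MEM) with 0.3% bovine serum albumin added to the suspending medium, 37 °C. Compound was added at 5–1000 μM final with Me2SO ≤1% v/v. Turbidity was read at 750 nm and lysis checked microscopically at 5, 10 and 30 min. MLC is the lowest concentration giving complete lysis within 30 min.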

[6] = tested on: Mus musculus; experiment: Maximum tolerated (nonfatal) intraperitoneal dose tested in mice infected with Trypanosoma brucei; type: functional; in short: as §2

SMILES | Min lytic concentration [1] [µM] | Max dose [2] [mg/kg] | Max dose [3] [mg/kg] | Min lytic concentration [4] | Concentration [5] [µM] | Max dose [6] [mg/kg]
COc1ccc(Nc2nc3c(s2)c(C)c(O)c2ccccc23)cc1.Cl | 10 | 400 | – | – | – | –
Cc1c(O)c2ccccc2c2c1sc1[n+]2CCCN1.[Cl-] | >100 | – | 200 | – | – | –
C=CCNc1nc2c(s1)c(C)c(O)c1ccccc12.Cl | 20 | – | 200 | – | – | –
CC(=O)c1cccc(Nc2sc3c(C)c(O)c4ccccc4c3[n+]2C)c1 | – | – | 200 | inactive | – | –
CCNc1sc2c(C)c(O)c3ccccc3c2[n+]1CC.[Cl-] | 50 | – | 200 | – | 200 | –
Cc1c(O)c2ccccc2c2c1sc(NCCc1ccccc1)[n+]2C.[Cl-] | 10 | – | 400 | – | – | –
Cc1c(O)c2ccccc2c2c1sc(NC1CCCCC1)[n+]2CCO.[Cl-] | 20 | – | 400 | – | – | –
Cc1c(O)c2ccccc2c2c1sc(NCCCN(CCO)CCO)[n+]2C.[Cl-] | 100 | – | 50 | – | 200 | –
Cc1c(O)c2ccccc2c2nc(N)sc12.Cl | 100 | 50 | – | – | – | –
CCCCNc1sc2c(C)c(O)c3ccccc3c2[n+]1CCCC.[Cl-] | 10 | – | 400 | – | 100 | –
Cl.Nc1nc2c(cc(O)c3ccccc32)s1 | >500 | – | – | – | – | 100
COCCNc1sc2c(C)c(O)c3ccccc3c2[n+]1C.[Cl-] | 50 | – | 50 | – | – | –
CCCCCCCCNc1sc2c(C)c(O)c3ccccc3c2[n+]1C.[Cl-] | 10 | – | 200 | – | – | –
CNc1nc2c(s1)c(C)c(O)c1ccccc12.Cl | 30 | 100 | – | – | – | –
CNc1sc2c(C)c(O)c3ccccc3c2[n+]1C.[Cl-] | 100 | – | 50 | – | – | –
Cc1c(O)c2ccccc2c2nc(Nc3ccccc3)sc12.Cl | 20 | – | 200 | – | – | –
Cc1c(O)c2ccccc2c2c1sc(NCCCN1CCN(C)CC1)[n+]2C.Cl.[Cl-] | 100 | – | 100 | – | 100 | –
Cc1c(O)c2ccccc2c2c1sc(Nc1ccccc1)[n+]2C.[Cl-] | 10 | – | 200 | – | – | –
Cc1c(O)c2ccccc2c2c1sc(NCC(C)C)[n+]2CC(C)C.[Cl-] | 10 | – | 200 | – | – | –
CCCCCCNc1sc2c(C)c(O)c3ccccc3c2[n+]1CCCCCC.[Cl-] | >10 | – | 200 | – | – | –
Nc1nc(N)nc(Nc2ccc([As]3SCC(CO)S3)cc2)n1 (configuration not stated) [MELARSOPROL] | 100 | – | – | – | – | –
CCCCNc1sc2c(C)c(O)c3ccccc3c2[n+]1C.[Cl-] | 10 | – | 200 | – | – | –
Cc1c(O)c2ccccc2c2c1sc1[n+]2CCN1.[Cl-] | 30 | – | 200 | – | – | –
Cc1c(O)c2ccccc2c2c1sc(Nc1ccccc1)[n+]2CCO.[Cl-] | >5 | – | 400 | – | – | –
Cc1c(O)c2ccccc2c2c1sc(NCCO)[n+]2C.[Cl-] | 100 | – | 100 | – | – | –
CCCNc1sc2c(C)c(O)c3ccccc3c2[n+]1CCC.[Cl-] | 30 | – | 400 | – | – | –
C=CCNc1sc2c(C)c(O)c3ccccc3c2[n+]1CC=C.[Cl-] | 20 | – | 400 | – | – | –
